Results published in ChEMBL document CHEMBL1938298, “Synthesis and characterization of [¹²⁵I]2-iodo N-[(S)-{(S)-1-methylpiperidin-2-yl}(phenyl)methyl]3-trifluoromethyl-benzamide as novel imaging probe for glycine transporter 1” (Bioorg Med Chem, 2011).
Calls of active or inactive are those of the source. No cut-off for these calls is given here.

Tests used:
[1] = biological target: T1, Sodium- and chloride-dependent glycine transporter 1 (Rattus norvegicus) (UniProt P28572); experiment: Binding affinity to GlyT1 in rat brain thalamus at 0.03 to 0.04 nM preincubated for 20 mins in binding buffer before compound addition measured after 30 mins by autoradiography in presence of 0.01 mM NMDA receptor glycine site antagonist L-701,324 relative to control; assay type: tissue-based; conditions: tested as the 125I-labelled form
T1 sequence (whole entry): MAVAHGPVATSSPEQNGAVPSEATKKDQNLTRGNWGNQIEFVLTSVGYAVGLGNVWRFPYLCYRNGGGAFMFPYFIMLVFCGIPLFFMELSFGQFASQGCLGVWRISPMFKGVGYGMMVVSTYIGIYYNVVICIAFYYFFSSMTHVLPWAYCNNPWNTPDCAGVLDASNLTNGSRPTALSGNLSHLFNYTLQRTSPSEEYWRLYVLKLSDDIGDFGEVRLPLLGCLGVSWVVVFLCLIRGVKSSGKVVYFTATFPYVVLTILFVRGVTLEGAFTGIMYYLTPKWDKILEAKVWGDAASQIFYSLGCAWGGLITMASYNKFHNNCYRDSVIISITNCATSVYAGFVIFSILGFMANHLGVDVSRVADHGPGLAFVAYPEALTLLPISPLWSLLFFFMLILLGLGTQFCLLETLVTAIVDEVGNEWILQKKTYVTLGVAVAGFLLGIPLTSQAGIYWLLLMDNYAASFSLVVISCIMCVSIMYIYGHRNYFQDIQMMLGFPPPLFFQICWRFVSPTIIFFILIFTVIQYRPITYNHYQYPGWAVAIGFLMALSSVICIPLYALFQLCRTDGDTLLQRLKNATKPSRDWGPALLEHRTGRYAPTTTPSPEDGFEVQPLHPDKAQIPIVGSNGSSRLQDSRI

[2] = tested on: Mus musculus; experiment: In vivo binding affinity to GlyT1 in ddY mouse brain midbrain at 200 kBq, iv after 60 mins by autoradiography relative to control; assay type: functional, organism-based; conditions: tested as the 125I-labelled form
[3] = biological target: T1, Sodium- and chloride-dependent glycine transporter 1 (Rattus norvegicus); experiment: Binding affinity to GlyT1 in rat brain thalamus at 0.03 to 0.04 nM preincubated for 20 mins in binding buffer before compound addition measured after 30 mins by autoradiography in presence of 10 mM GlyT1 substrate glycine relative to control; assay type: tissue-based; conditions: tested as the 125I-labelled form
[4] = biological target: T1, Sodium- and chloride-dependent glycine transporter 1 (Rattus norvegicus); experiment: Binding affinity to GlyT1 in rat brain thalamus at 0.03 to 0.04 nM preincubated for 20 mins in binding buffer before compound addition measured after 30 mins by autoradiography in presence of 1 mM GlyT1 substrate glycine relative to control; assay type: tissue-based; conditions: tested as the 125I-labelled form
[5] = biological target: T1, Sodium- and chloride-dependent glycine transporter 1 (Rattus norvegicus); experiment: Binding affinity to GlyT1 in rat brain striatum at 0.03 to 0.04 nM preincubated for 20 mins in binding buffer before compound addition measured after 30 mins by autoradiography in presence of 0.01 mM GlyT1 inhibitor ALX5407 relative to control; assay type: tissue-based; conditions: tested as the 125I-labelled form
[6] = biological target: T1, Sodium- and chloride-dependent glycine transporter 1 (Rattus norvegicus); experiment: Binding affinity to GlyT1 in rat brain cerebral cortex at 0.03 to 0.04 nM preincubated for 20 mins in binding buffer before compound addition measured after 30 mins by autoradiography in presence of 0.01 mM GlyT1 inhibitor ALX5407 relative to control; assay type: tissue-based; conditions: tested as the 125I-labelled form
Procedure, shortened: (§1)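 Rat brain sagittal sections (20 µm) preincubated 20 min at 25 °C in Tris-HCl buffer pH 7.5 (NaCl, KCl, MgCl2, CaCl2), then 30 min at 25 °C with [125I] tracer (100 kBq, 0.03–0.04 nM) plus competitor (10 µM; glycine 1 or 10 mM). Cold washes, imaging plate 3 days, ROI PSL minus background per mm². % control from ≥triplicate slices, three rats.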

[7] = biological target: T1, Sodium- and chloride-dependent glycine transporter 1 (Rattus norvegicus); experiment: Binding affinity to GlyT1 in rat brain cerebellum at 0.03 to 0.04 nM preincubated for 20 mins in binding buffer before compound addition measured after 30 mins by autoradiography in presence of 0.01 mM GlyT2 inhibitor ORG25543 relative to control; assay type: tissue-based; conditions: tested as the 125I-labelled form; procedure, shortened: as §1
[8] = biological target: T1, Sodium- and chloride-dependent glycine transporter 1 (Rattus norvegicus); experiment: Binding affinity to GlyT1 in rat brain medullary region at 0.03 to 0.04 nM preincubated for 20 mins in binding buffer before compound addition measured after 30 mins by autoradiography in presence of 0.01 mM GlyT1 inhibitor HPCP relative to control; assay type: tissue-based; conditions: tested as the 125I-labelled form; procedure, shortened: as §1
[9] = tested on: Mus musculus; experiment: In vivo binding affinity to GlyT1 in ddY mouse brain striatum at 33.3 kBq, iv after 30 mins in presence of SSR504734 2 mg/kg, iv administered 15 mins prior to compound administration relative to control; assay type: functional, organism-based; parameters: dose 2 mg/kg; conditions: tested as the 125I-labelled form
[10] = biological target: T1, Sodium- and chloride-dependent glycine transporter 1 (Rattus norvegicus); experiment: Binding affinity to GlyT1 in rat brain thalamus at 0.03 to 0.04 nM preincubated for 20 mins in binding buffer before compound addition measured after 30 mins by autoradiography in presence of 0.01 mM GlyT1 inhibitor SSR504734 relative to control; assay type: tissue-based; conditions: tested as the 125I-labelled form
[11] = biological target: T1, Sodium- and chloride-dependent glycine transporter 1 (Rattus norvegicus); experiment: Binding affinity to GlyT1 in rat brain medullary region at 0.03 to 0.04 nM preincubated for 20 mins in binding buffer before compound addition measured after 30 mins by autoradiography relative to control; assay type: tissue-based; conditions: tested as the 125I-labelled form
Procedure, shortened: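 Rat brain sagittal sections (20 µm), 20 min preincubation at 25 °C in Tris-HCl pH 7.5 binding buffer, then [125I] tracer (100 kBq, 0.03–0.04 nM) for 30 min at 25 °C. Nonspecific binding taken with 10 µM unlabeled ligand. Imaging-plate read-out as (PSL−BG)/mm². Mean ± SD, n = 4–5 from at least three rats; Mann–Whitney U-test.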

[12] = Metabolic stability in ddY mouse brain assessed as compound remaining at 185 kBq after 5 mins by radio-TLC; assay type: ADME, tissue-based; conditions: read-out: Stability
[13] = tested on: Heart; experiment: Drug uptake in ddY mouse heart at 11.1 kBq, iv after 180 min by gamma counting; assay type: ADME, organism-based; conditions: in vivo, 3 h
Procedure, shortened: (§2)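 Male ddY mice (6 weeks, 30–35 g) received about 11.1 kBq [125I]tracer in 0.1 mL i.v. via tail vein. Killed at set times, organs dissected and weighed, radioactivity gamma counted. Reported as % injected dose/g tissue, mean ± SD, n = 5–6.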

[14] = tested on: Brain; experiment: Drug uptake in ddY mouse brain at 11.1 kBq, iv after 60 min by gamma counting; assay type: ADME, organism-based; conditions: in vivo, 1 h; procedure, shortened: as §2
[15] = tested on: Intestine; experiment: Drug uptake in ddY mouse intestine at 11.1 kBq, iv after 0.5 min by gamma counting; assay type: ADME, organism-based; conditions: in vivo; procedure, shortened: as §2
[16] = tested on: Lung; experiment: Drug uptake in ddY mouse lung at 11.1 kBq, iv after 0.5 min by gamma counting; assay type: ADME, organism-based; conditions: in vivo
Procedure, shortened: (§3)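 Male ddY mice (6 weeks, 30–35 g) were given about 11.1 kBq of [125I]tracer in 0.1 mL i.v. via the tail vein. At each time point the animals were killed and organs dissected, weighed and gamma-counted. Uptake is expressed as % injected dose per gram of tissue, mean ± SD, n = 5–6.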

[17] = tested on: Mus musculus; experiment: In vivo binding affinity to GlyT1 in ddY mouse brain midbrain at 33.3 kBq, iv after 60 mins in presence of nonradioactive compound 2 mg/kg, iv administered 15 mins prior to compound administration relative to control; assay type: functional
[18] = tested on: Blood; experiment: Drug uptake in ddY mouse blood at 11.1 kBq, iv after 60 min by gamma counting; assay type: ADME, organism-based; conditions: in vivo, 1 h; procedure, shortened: as §2
[19] = tested on: Stomach; experiment: Drug uptake in ddY mouse stomach at 11.1 kBq, iv after 60 min by gamma counting; assay type: ADME, organism-based; conditions: in vivo, 1 h; procedure, shortened: as §3
[20] = tested on: Liver; experiment: Drug uptake in ddY mouse liver at 11.1 kBq, iv after 180 min by gamma counting; assay type: ADME, organism-based; conditions: in vivo, 3 h; procedure, shortened: as §3

Compound	Activity [1] [%]	Activity [2]	Activity [3] [%]	Activity [4] [%]	Activity [5] [%]	Activity [6] [%]	Activity [7] [%]	Activity [8] [%]	Activity [9]	Activity [10] [%]	Activity [11]	remaining at 5 min [12] [%]	Drug uptake [13] [% ID/g]	Drug uptake [14] [% ID/g]	Drug uptake [15] [% ID/g]	Drug uptake [16] [% ID/g]	Activity [17] [%]	Drug uptake [18] [% ID/g]	Drug uptake [19] [% ID/g]	Drug uptake [20] [% ID/g]
CN1CCCC[C@H]1[C@@H](NC(=O)c1cccc(C(F)(F)F)c1I)c1ccccc1	87.1	Active	52.7	108	46.7	57.6	124	20.5	inactive	29.6	Active	–	–	–	–	–	–	–	–	–
CN1CCCC[C@H]1[C@@H](NC(=O)c1cccc(C(F)(F)F)c1[125I])c1ccccc1	–	–	–	–	–	–	–	–	–	–	–	92	1.79	1.85	0.81	17.19	51	0.8	8.26	15.05
